Source: ChEMBL document CHEMBL1914423, “New imidazo[2,1-b]thiazole derivatives: synthesis, in vitro anticancer evaluation, and in silico studies” (Eur J Med Chem, 2011)

system: U-251; assay: Anticancer activity against human U251 cells assessed as cell growth at 10^-5 M after 48 hrs by SRB assay; assay type: functional; conditions: U-251, 48 h, read-out: Activity
Procedure, shortened: (§1)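 NCI-60 single-dose screen: cells in RPMI 1640 with 5% FBS and 2 mM L-glutamine, plated at 5000–40,000 cells/well by doubling time, and preincubated 24 h at 37 °C. Compound given at one concentration from DMSO stock. Cells TCA-fixed and SRB-stained, absorbance at 515 nm. Percent growth relative to time-zero and untreated controls; inhibition % = 100 − growth %.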

Row | Structure (SMILES) | growth at 10 µM [%]
1 | COc1cccc(-c2nc3sccn3c2-c2ccnc(NCCNC(=O)c3cc(N4CCOCC4)cc(C(F)(F)F)c3)n2)c1 | 100

system: LOX IMVI; assay: Anticancer activity against human LOXIMVI cells assessed as cell growth at 10^-5 M after 48 hrs by SRB assay; assay type: functional; conditions: read-out: Activity
Procedure, shortened: (§2)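 NCI-60 single-dose screen at one concentration. Cells grown in RPMI 1640 with 5% FBS and 2 mM L-glutamine, plated at 5000–40,000 cells/well, and pre-incubated 24 h at 37 °C in 5% CO2 before DMSO-dissolved drug was added. Cells fixed with TCA, SRB-stained, absorbance read at 515 nm. Percent growth calculated against time-zero and untreated control plates.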

Row | Structure (SMILES) | growth at 10 µM [%]
2 | COc1cccc(-c2nc3sccn3c2-c2ccnc(NCCNC(=O)c3cc(N4CCOCC4)cc(C(F)(F)F)c3)n2)c1 | 79.2

system: Malme-3M; assay: Anticancer activity against human MALME-3M cells assessed as cell growth at 10^-5 M after 48 hrs by SRB assay; assay type: functional; conditions: read-out: Activity; procedure, shortened: as §2

Row | Structure (SMILES) | growth at 10 µM [%]
3 | COc1cccc(-c2nc3sccn3c2-c2ccnc(NCCNC(=O)c3cc(N4CCOCC4)cc(C(F)(F)F)c3)n2)c1 | 80.8

system: SK-MEL-2; assay: Anticancer activity against human SK-MEL-2 cells assessed as cell growth at 10^-5 M after 48 hrs by SRB assay; assay type: functional; conditions: SK-MEL-2, 48 h, read-out: Activity

Row | Structure (SMILES) | growth at 10 µM [%]
4 | COc1cccc(-c2nc3sccn3c2-c2ccnc(NCCNC(=O)c3cc(N4CCOCC4)cc(C(F)(F)F)c3)n2)c1 | 76.2

system: OVCAR-3; assay: Anticancer activity against human OVCAR3 cells assessed as cell growth at 10^-5 M after 48 hrs by SRB assay; assay type: functional; conditions: OVCAR-3, 48 h, read-out: Activity

Row | Structure (SMILES) | growth at 10 µM [%]
5 | COc1cccc(-c2nc3sccn3c2-c2ccnc(NCCNC(=O)c3cc(N4CCOCC4)cc(C(F)(F)F)c3)n2)c1 | 96.3

system: OVCAR-5; assay: Anticancer activity against human OVCAR5 cells assessed as cell growth at 10^-5 M after 48 hrs by SRB assay; assay type: functional; conditions: OVCAR-5, 48 h, read-out: Activity

Row | Structure (SMILES) | growth at 10 µM [%]
6 | COc1cccc(-c2nc3sccn3c2-c2ccnc(NCCNC(=O)c3cc(N4CCOCC4)cc(C(F)(F)F)c3)n2)c1 | 110

system: SK-OV-3; assay: Anticancer activity against human SKOV3 cells assessed as cell growth at 10^-5 M after 48 hrs by SRB assay; assay type: functional; conditions: SK-OV-3, 48 h, read-out: Activity

Row | Structure (SMILES) | growth at 10 µM [%]
7 | COc1cccc(-c2nc3sccn3c2-c2ccnc(NCCNC(=O)c3cc(N4CCOCC4)cc(C(F)(F)F)c3)n2)c1 | 99.4

system: 786-0; assay: Anticancer activity against human 786-0 cells assessed as cell growth at 10^-5 M after 48 hrs by SRB assay; assay type: functional; conditions: 786-0, 48 h, read-out: Activity; procedure, shortened: as §2

Row | Structure (SMILES) | growth at 10 µM [%]
8 | COc1cccc(-c2nc3sccn3c2-c2ccnc(NCCNC(=O)c3cc(N4CCOCC4)cc(C(F)(F)F)c3)n2)c1 | 74.4

system: A498; assay: Anticancer activity against human A498 cells assessed as cell growth at 10^-5 M after 48 hrs by SRB assay; assay type: functional; conditions: A498, 48 h, read-out: Activity; procedure, shortened: as §2

Row | Structure (SMILES) | growth at 10 µM [%]
9 | COc1cccc(-c2nc3sccn3c2-c2ccnc(NCCNC(=O)c3cc(N4CCOCC4)cc(C(F)(F)F)c3)n2)c1 | 86

system: ACHN; assay: Anticancer activity against human ACHN cells assessed as cell growth at 10^-5 M after 48 hrs by SRB assay; assay type: functional; conditions: read-out: Activity; procedure, shortened: as §2

Row | Structure (SMILES) | growth at 10 µM [%]
10 | COc1cccc(-c2nc3sccn3c2-c2ccnc(NCCNC(=O)c3cc(N4CCOCC4)cc(C(F)(F)F)c3)n2)c1 | 80.1

system: UO-31; assay: Anticancer activity against human UO31 cells assessed as cell growth at 10^-5 M after 48 hrs by SRB assay; assay type: functional; conditions: UO-31, 48 h, read-out: Activity; procedure, shortened: as §1

Row | Structure (SMILES) | growth at 10 µM [%]
11 | COc1cccc(-c2nc3sccn3c2-c2ccnc(NCCNC(=O)c3cc(N4CCOCC4)cc(C(F)(F)F)c3)n2)c1 | 60.2

system: DU-145; assay: Anticancer activity against human DU145 cells assessed as cell growth at 10^-5 M after 48 hrs by SRB assay; assay type: functional; conditions: DU-145, 48 h, read-out: Activity; procedure, shortened: as §2

Row | Structure (SMILES) | growth at 10 µM [%]
12 | COc1cccc(-c2nc3sccn3c2-c2ccnc(NCCNC(=O)c3cc(N4CCOCC4)cc(C(F)(F)F)c3)n2)c1 | 94.6

system: MCF7; assay: Anticancer activity against human MCF7 cells assessed as cell growth at 10^-5 M after 48 hrs by SRB assay; assay type: functional; conditions: MCF7, 48 h, read-out: Activity; procedure, shortened: as §2

Row | Structure (SMILES) | growth at 10 µM [%]
13 | COc1cccc(-c2nc3sccn3c2-c2ccnc(NCCNC(=O)c3cc(N4CCOCC4)cc(C(F)(F)F)c3)n2)c1 | 84.9

system: MDA-MB-231; assay: Anticancer activity against human MDA-MB-231 cells assessed as cell growth at 10^-5 M after 48 hrs by SRB assay; assay type: functional; conditions: MDA-MB-231, 48 h, read-out: Activity; procedure, shortened: as §2

Row | Structure (SMILES) | growth at 10 µM [%]
14 | COc1cccc(-c2nc3sccn3c2-c2ccnc(NCCNC(=O)c3cc(N4CCOCC4)cc(C(F)(F)F)c3)n2)c1 | 80.4

system: BT-549; assay: Anticancer activity against human BT549 cells assessed as cell growth at 10^-5 M after 48 hrs by SRB assay; assay type: functional; conditions: BT-549, 48 h, read-out: Activity; procedure, shortened: as §2

Row | Structure (SMILES) | growth at 10 µM [%]
15 | COc1cccc(-c2nc3sccn3c2-c2ccnc(NCCNC(=O)c3cc(N4CCOCC4)cc(C(F)(F)F)c3)n2)c1 | 81.1

system: T47D; assay: Anticancer activity against human T47D cells assessed as cell growth at 10^-5 M after 48 hrs by SRB assay; assay type: functional; conditions: read-out: Activity; procedure, shortened: as §1

Row | Structure (SMILES) | growth at 10 µM [%]
16 | COc1cccc(-c2nc3sccn3c2-c2ccnc(NCCNC(=O)c3cc(N4CCOCC4)cc(C(F)(F)F)c3)n2)c1 | 86.3
